We go through 18 compounds from BindingDB's records for doi:10.1021/jm001079l (Umr 8525 Cnrs - Universit&#233, 2001).

Sequence of Trypanothione reductase (P28593 whole entry): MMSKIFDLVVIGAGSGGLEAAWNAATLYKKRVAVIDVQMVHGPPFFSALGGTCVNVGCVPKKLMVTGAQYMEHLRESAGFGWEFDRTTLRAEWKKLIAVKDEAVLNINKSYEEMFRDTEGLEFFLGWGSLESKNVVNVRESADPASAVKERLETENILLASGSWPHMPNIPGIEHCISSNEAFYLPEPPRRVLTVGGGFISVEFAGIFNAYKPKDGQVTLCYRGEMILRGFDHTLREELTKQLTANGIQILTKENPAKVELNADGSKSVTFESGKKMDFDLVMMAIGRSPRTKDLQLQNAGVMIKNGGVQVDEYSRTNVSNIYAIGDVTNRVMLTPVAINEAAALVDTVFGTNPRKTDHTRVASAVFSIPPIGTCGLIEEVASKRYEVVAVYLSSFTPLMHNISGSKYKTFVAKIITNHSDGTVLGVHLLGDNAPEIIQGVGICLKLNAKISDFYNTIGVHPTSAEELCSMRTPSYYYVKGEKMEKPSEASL

The target in the assay is Trypanothione reductase (Trypanosoma cruzi, UniProt P28593). Description: Inhibitory activity against Trypanosoma cruzi trypanothione disulfide reductase, assay in presence of 57 uM T(S)2. Put shortly:
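Assay contained 250 µM NADPH, 57 µM T(S)₂, inhibitor at 0.3–50 µM and 1% DMSO final. Started with enzyme; NADPH loss followed at 340 nm. IC50 in duplicate.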
Turning to `Cc1c(N=CCCNCCCCNCCCN)c(O)c2c(O)cccc2c1O`, the half-maximal inhibitory concentration (IC50) worked out at 28 µM.

In the case of `Cc1c(N=CCCCN)c(O)c2ccccc2c1O` [2-(4-Amino-butylamino)-3-methyl-[1,4]naphthoquinone], the IC50 was > 57 µM.

`Cc1c(N=CCCN2CCN(C)CC2)c(O)c2ccccc2c1O` [2-Methyl-3-[3-(4-methyl-piperazin-1-yl)-propylamino]-[1,4]naphthoquinone]: the 50% inhibitory concentration (IC50) was > 57 µM.

For `Cc1c(N=CCCC=Nc2c(C)c(O)c3ccccc3c2O)c(O)c2ccccc2c1O` [2-methyl-3-[4-(3-methyl-1,4-dioxo-1,4-dihydro-2-naphthalenylamino)butylamino]-1,4-dihydro-1,4-naphthalenedione], the IC50 is > 57 µM.

Consider `Cc1c(N=CCCNCCCCNCCCN)c(O)c2ccccc2c1O` [2-{3-[4-(3-Amino-propylamino)-butylamino]-propylamino}-3-methyl-[1,4]naphthoquinone], for which the IC50 amounted to 28 µM.

Turning to `Cc1c(N=CCCCN)c(O)c2c(O)cccc2c1O` [3-(4-Amino-butylamino)-5-hydroxy-2-methyl-[1,4]naphthoquinone], the 50% inhibitory concentration (IC50) was > 57 µM.

Regarding `Cc1c(C=CC(=O)NCCCCNCCCNC(=O)C=Cc2c(C)c(O)c3cccc(O)c3c2O)c(O)c2c(O)cccc2c1O` [3-(8-Hydroxy-3-methyl-1,4-dioxo-1,4-dihydro-naphthalen-2-yl)-N-(4-{3-[3-(8-hydroxy-3-methyl-1,4-dioxo-1,4-dihydro-naphthalen-2-yl)-propionylamino]-propylamino}-butyl)-propionamide], the IC50 came out at 2.9 µM.

For `Cc1c(C=CC(=O)O)c(O)c2c(O)cccc2c1O` [3-(8-Hydroxy-3-methyl-1,4-dioxo-1,4-dihydro-naphthalen-2-yl)-propionic acid], the IC50 is > 50 µM.

In the case of `CN1CCN(CCCNC(=O)C=Cc2c(CCC(=O)NCCCN3CCN(C)CC3)c(O)c3cccc(O)c3c2O)CC1` [3-(8-Hydroxy-3-{2-[3-(4-methyl-piperazin-1-yl)-propylcarbamoyl]-ethyl}-1,4-dioxo-1,4-dihydro-naphthalen-2-yl)-N-[3-(4-methyl-piperazin-1-yl)-propyl]-propionamide], the IC50 is > 50 µM.

Turning to `Cc1c(C=CCC(=O)NCCCNCCCNC(=O)CC=Cc2c(C)c(O)c3ccccc3c2O)c(O)c2ccccc2c1O` [4-(3-Methyl-1,4-dioxo-1,4-dihydro-naphthalen-2-yl)-N-(3-{3-[4-(3-methyl-1,4-dioxo-1,4-dihydro-naphthalen-2-yl)-butyrylamino]-propylamino}-propyl)-butyramide], the IC50 came out at 11 µM.

Consider `CN1CCN(CCCNC(=O)CC=Cc2c(CCCC(=O)NCCCN3CCN(C)CC3)c(O)c3cccc(O)c3c2O)CC1` [4-(5-Hydroxy-3-{3-[3-(4-methyl-piperazin-1-yl)-propylcarbamoyl]-propyl}-1,4-dioxo-1,4-dihydro-naphthalen-2-yl)-N-[3-(4-methyl-piperazin-1-yl)-propyl]-butyramide], for which the concentration for half-maximal inhibition (IC50) is 11 µM.

For `Cc1c(C=CCC(=O)NCCCN2CCN(CCCNC(=O)CC=Cc3c(C)c(O)c4cccc(O)c4c3O)CC2)c(O)c2c(O)cccc2c1O` [4-(8-Hydroxy-3-methyl-1,4-dioxo-1,4-dihydro-naphthalen-2-yl)-N-[3-(4-{3-[4-(8-hydroxy-3-methyl-1,4-dioxo-1,4-dihydro-naphthalen-2-yl)-butyrylamino]-propyl}-piperazin-1-yl)-propyl]-butyramide], the IC50 amounted to 2.3 µM.

As for `Cc1c(C=CCC(=O)O)c(O)c2c(O)cccc2c1O` [4-(8-Hydroxy-3-methyl-1,4-dioxo-1,4-dihydro-naphthalen-2-yl)-butyric acid], the IC50 is > 50 µM.

For `Cc1c(N=CCCN2CCN(C)CC2)c(O)c2c(O)cccc2c1O` [5-Hydroxy-2-methyl-3-[3-(4-methyl-piperazin-1-yl)-propylamino]-[1,4]naphthoquinone], the 50% inhibitory concentration (IC50) is > 57 µM.

Consider `O=C(O)CCCC=Cc1c(CCCCCC(=O)O)c(O)c2ccccc2c1O` [6-[3-(5-Carboxy-pentyl)-1,4-dioxo-1,4-dihydro-naphthalen-2-yl]-hexanoic acid], for which the IC50 is > 50 µM.

On to `Cc1c(CC=NC(=O)OC(C)(C)C)c(O)c2ccccc2c1O` [[2-(3-Methyl-1,4-dioxo-1,4-dihydro-naphthalen-2-yl)-ethyl]-carbamic acid tert-butyl ester], for which the half-inhibitory concentration (IC50) was > 50 µM.

As for `Cc1c(CC=NC(=O)OC(C)(C)C)c(O)c2c(O)cccc2c1O` [[2-(8-Hydroxy-3-methyl-1,4-dioxo-1,4-dihydro-naphthalen-2-yl)-ethyl]-carbamic acid tert-butyl ester], the IC50 is > 25 µM.

`Cc1c(C=CCNC(=O)OC(C)(C)C)c(O)c2c(O)cccc2c1O` [[3-(8-Hydroxy-3-methyl-1,4-dioxo-1,4-dihydro-naphthalen-2-yl)-propyl]-carbamic acid tert-butyl ester]: the half-inhibitory concentration (IC50) is > 25 µM.
